{"source": "PubChem BioAssay AID504383", "about": "(The Scripps Research Institute Molecular Screening Center, 2011)", "note": "Among all 2,500 compounds or so, about 1,200 (48%) were called active. The set was probably picked from earlier hits. The list shows a part of the results. Values without a mark were called inactive.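 How the source made its calls: active means mean activation above the low control average plus 3 SD, as set in the primary screen (cut at about 12% in these data); inactive means the rest.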", "data": [{"biological_target": "Troponin I, cardiac muscle (Homo sapiens) + Troponin T, cardiac muscle (Homo sapiens) + Troponin C, slow skeletal and cardiac muscles (Homo sapiens) (UniProt P19429+P45379+P63316)", "assay": "calcium sensitizers of cardiac thin filaments – biochemical, IANBD-TnC fluorescence, triplicate, confirmation (AID 504383);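 further: 0% = DMSO at 0.472 mM calcium and 100% = DMSO at 2.9 mM calcium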", "settings": "IANBD-labeled cardiac RTF, Ca2+ sensitivity fluorescence; at 7.2 µM; hits give high values; scaled from EC20 to saturating calcium; tested at EC20 calcium, 0.472 mM", "procedure,_shortened": "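Material: labelled regulated thin filaments; Reagent: 0.472 mM calcium; Incubation: 15 min compound incubation with filaments at 25 °C; Detection: filament fluorescence intensity; Evaluation: fluorescence increase normalised to calcium controls; Benchmarks: low control EC20 calcium, high control EC100 calcium.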", "values": [{"smiles": "O=C(CC1SC(N2CCCCC2)=NC1=O)Nc1ccc(C(=O)NCc2ccccc2)cc1", "note": "(centres undefined)", "activation": "9.91%"}, {"smiles": "CC1=CC(=C(C#N)c2nc3ccccc3s2)C=C(C)N1c1ccc(F)cc1", "activation": "74.2% (active)"}, {"smiles": "COc1ccc(-n2nnnc2SCC(=O)c2cc3ccccc3o2)cc1", "activation": "40.8% (active)"}, {"smiles": "Cc1ccc2c(CN3CCCc4ccccc43)cc(=O)oc2c1C", "activation": "-0.53%"}, {"smiles": "Cc1ccc2c(C(=O)CN3CCC(C(N)=O)CC3)c(C)[nH]c2c1", "activation": "16.3% (active)"}, {"smiles": "COC(=O)C(C)n1cnc2c(nnn2Cc2ccc(Cl)cc2)c1=O", "note": "(centres undefined)", "activation": "12.4% (active)"}, {"smiles": "O=C(NCc1csc2ccccc12)Nc1cc(Cl)cc(Cl)c1", "activation": "7.6%"}, {"smiles": "CCN(CC)Cc1c(O)ccc2c1O/C(=C\\C=C\\c1ccccc1)C2=O", "activation": "13.5% (active)"}, {"smiles": "CCN1CC=C2C(C#N)=C(N)C(C#N)(C#N)[C@H](c3ccoc3)[C@H]2C1", "activation": "-0.65%"}, {"smiles": "O=C(O)CCCC(=O)Nc1ccc(C(=O)NCc2cccnc2)cc1", "activation": "0.95%"}, {"smiles": "CN(C)C(CNC(=O)CSc1nc2ccccc2c(=O)n1Cc1ccco1)c1ccccc1", "note": "(centres undefined)", "activation": "12.1% (active)"}, {"smiles": "CN(Cc1ccccc1)C(=O)c1ccc(NC(=O)Cc2ccc(NC(=O)C3CCCN(S(=O)(=O)c4cccc([N+](=O)[O-])c4)C3)cc2)cc1", "note": "(centres undefined)", "activation": "6.95%"}, {"smiles": "C#CCN1c2ccccc2Sc2cccnc21", "activation": "13.6% (active)"}, {"smiles": "COC(=O)[C@H](Cc1ccccc1)NC(=O)Nc1ccc(OC)cc1", "activation": "4.56%"}, {"smiles": "CC1CCN(c2oc(-c3ccccc3F)nc2C#N)CC1", "activation": "10.8%"}, {"smiles": "CCCC(=O)NCCCc1nc2ccccc2n1C", "activation": "124% (active)"}, {"smiles": "CCn1c(C)c(CCC(=O)O)c(=O)n2nc(-c3ccccc3OC)cc12", "activation": "11.7% (active)"}, {"smiles": "COc1ccc(C(=O)N/N=C/c2sc3ccccc3c2O)cc1", "activation": "14.3% (active)"}, {"smiles": "O=C(NCCN1CCOCC1)c1ccc(CS(=O)(=O)c2c(Cl)cccc2Cl)o1", "activation": "7.99%"}, {"smiles": "Cc1ccc(/C=C2/NC(=O)N(Cc3ccccc3)C2=O)s1", "activation": "2.28%"}, {"smiles": "COc1ccc(NC(=O)c2cccc(-c3ccc(O)cc3)c2)cn1", "activation": "2.76%"}, {"smiles": "CN(C)S(=O)(=O)c1ccc2c(c1)/C(=C/c1cc3c([nH]1)CCCC3)C(=O)N2", "activation": "18.2% (active)"}, {"smiles": "Cc1ccc(Cl)c(NC(=O)CN(C)CC(=O)Nc2ccc(F)c(F)c2F)c1Cl", "activation": "2.04%"}, {"smiles": "CN(N=Nc1ccc([N+](=O)[O-])cc1)c1ccccc1", "activation": "36.2% (active)"}, {"smiles": "CC(C)c1nnc(N2C(=O)C(O)=C(C(=O)c3cccs3)C2c2ccccc2)s1", "note": "(centres undefined)", "activation": "7.93%"}, {"smiles": "C/C=C/c1ccc(OCCCNCC(C)O)c(OC)c1", "note": "(centres undefined)", "activation": "663% (active)"}, {"smiles": "Cc1cccc(NC(=O)CN2C(=O)N/C(=C/c3ccc(C)s3)C2=O)c1", "activation": "12.8% (active)"}, {"smiles": "CC1=CC(=C(C#N)C#N)C=C(C)N1Cc1ccc(Cl)cc1", "activation": "52.2% (active)"}, {"smiles": "CCN1CCN(c2c(/C=C3\\SC(=S)N(Cc4ccco4)C3=O)c(C)c(C#N)c(=O)n2C)CC1", "activation": "4.2%"}, {"smiles": "C=COc1ccc(N2C(=O)c3ccccc3OC2C)cc1", "note": "(centres undefined)", "activation": "32.1% (active)"}, {"smiles": "C[C@H](O)C(=O)C1=Nc2c(nc(N)[nH]c2=O)NC1", "activation": "-0.23%"}, {"smiles": "COc1ccc(S(=O)(=O)Nc2cc(C)on2)cc1", "activation": "57.2% (active)"}, {"smiles": "COC(=O)C1=COC(C)C2CN3CCc4c([nH]c5ccccc45)C3CC12", "note": "(centres undefined)", "activation": "12.5% (active)"}, {"smiles": "CCN1/C(=C/c2ccc3cc(C)ccc3[n+]2CC)Sc2ccccc21", "activation": "68.1% (active)"}, {"smiles": "O=C(N/N=C/c1cccc([N+](=O)[O-])c1)c1cnccn1", "activation": "3.15%"}, {"smiles": "O=C1CSC(=S)N1c1ccc(O)cc1", "activation": "4.53%"}, {"smiles": "C=CCn1c(COc2cccc(C)c2)nnc1SCn1nnc2ccccc2c1=O", "activation": "5.98%"}, {"smiles": "Cc1ccc(CNC(=O)CCS(=O)(=O)c2cc3c(cc2C)NC(=O)CO3)cc1", "activation": "3.23%"}, {"smiles": "CCN(CC)c1ccc2oc(=O)c(C)nc2c1", "activation": "364% (active)"}, {"smiles": "Cc1ccc2[nH]c(C)c(/C=C/c3cc[n+](C)cc3)c2c1", "activation": "171% (active)"}, {"smiles": "CC(=O)c1ccc(S(=O)(=O)Nc2ccc(C(=O)N3CCC3)cc2)cc1", "activation": "1.58%"}, {"smiles": "CCCC[C@H]1COCCS(=O)(=O)N1Cc1ccc(F)cc1", "activation": "0.38%"}, {"smiles": "O=C(Nc1ccc(Cl)c(Cl)c1)Nc1ccc([N+](=O)[O-])cn1", "activation": "28.5% (active)"}, {"smiles": "COc1ccc(-c2onc3ccc(C(C)=O)cc23)cc1", "activation": "18% (active)"}, {"smiles": "Cc1nc2ccc(Cl)cc2nc(C)/c1=N\\O", "activation": "6.95%"}, {"smiles": "C[n+]1cc(C(=O)N2CCCCC2)ccc1/C=C/c1c[nH]c2ccccc12", "activation": "8.02%"}, {"smiles": "O=C(Cc1c(F)cccc1Cl)Nc1nccs1", "activation": "1.97%"}, {"smiles": "O=[N+]([O-])c1ccc(/C=C/C2=NN(c3ccccc3)C(c3ccco3)C2)cc1", "note": "(centres undefined)", "activation": "31.7% (active)"}, {"smiles": "COc1cccc(OC)c1C(=O)NNC(=O)c1ccccc1-n1cccc1", "activation": "-0.16%"}]}]}
